The values below come from ChEMBL document CHEMBL3352321, “Design and total synthesis of Mannich derivatives of marine natural product lamellarin D as cytotoxic agents” (2014).

In one test the test system is HT-29. In words: Antiproliferative activity against human HT-29 cells assessed as growth inhibition after 72 hrs by MTT assay. The settings on record: HT-29, 72 h. It counts as functional. In outline: (§1)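 ATCC-sourced cells seeded at 4000 per well and left 12 h, then medium exchanged for fresh medium carrying graded compound concentrations for 72 h. MTT (5 mg/mL, 10 µl) added for 3 h, formazan dissolved in DMSO, absorbance read at 540 nm. GI50 taken from dose-response curve; mean ± SEM of three independent experiments.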
On the technique in general: Tetrazolium assays rely on reduction of a dye to a coloured formazan, in cell work by metabolically active cells.

The next test has as its system MDA-MB-231. Briefly: Antiproliferative activity against human MDA-MB-231 cells assessed as growth inhibition after 72 hrs by MTT assay. It counts as functional. The conditions noted are these: MDA-MB-231, 72 h. In outline: as §1
In a further test the test system is K562. In words: Antiproliferative activity against human K562 cells assessed as growth inhibition after 72 hrs by MTT assay. The settings on record: K562, 72 h. The format is functional. The gist of the method:
as §1

Another test concerns HepG2. In words: Antiproliferative activity against human HepG2 cells assessed as growth inhibition after 72 hrs by MTT assay. It counts as functional. The settings on record: HepG2, 72 h. The gist of the method:
as §1

Test [1] has as its target T1, DNA topoisomerase (Bos taurus) (UniProt A0JN73).
T1 sequence (whole entry): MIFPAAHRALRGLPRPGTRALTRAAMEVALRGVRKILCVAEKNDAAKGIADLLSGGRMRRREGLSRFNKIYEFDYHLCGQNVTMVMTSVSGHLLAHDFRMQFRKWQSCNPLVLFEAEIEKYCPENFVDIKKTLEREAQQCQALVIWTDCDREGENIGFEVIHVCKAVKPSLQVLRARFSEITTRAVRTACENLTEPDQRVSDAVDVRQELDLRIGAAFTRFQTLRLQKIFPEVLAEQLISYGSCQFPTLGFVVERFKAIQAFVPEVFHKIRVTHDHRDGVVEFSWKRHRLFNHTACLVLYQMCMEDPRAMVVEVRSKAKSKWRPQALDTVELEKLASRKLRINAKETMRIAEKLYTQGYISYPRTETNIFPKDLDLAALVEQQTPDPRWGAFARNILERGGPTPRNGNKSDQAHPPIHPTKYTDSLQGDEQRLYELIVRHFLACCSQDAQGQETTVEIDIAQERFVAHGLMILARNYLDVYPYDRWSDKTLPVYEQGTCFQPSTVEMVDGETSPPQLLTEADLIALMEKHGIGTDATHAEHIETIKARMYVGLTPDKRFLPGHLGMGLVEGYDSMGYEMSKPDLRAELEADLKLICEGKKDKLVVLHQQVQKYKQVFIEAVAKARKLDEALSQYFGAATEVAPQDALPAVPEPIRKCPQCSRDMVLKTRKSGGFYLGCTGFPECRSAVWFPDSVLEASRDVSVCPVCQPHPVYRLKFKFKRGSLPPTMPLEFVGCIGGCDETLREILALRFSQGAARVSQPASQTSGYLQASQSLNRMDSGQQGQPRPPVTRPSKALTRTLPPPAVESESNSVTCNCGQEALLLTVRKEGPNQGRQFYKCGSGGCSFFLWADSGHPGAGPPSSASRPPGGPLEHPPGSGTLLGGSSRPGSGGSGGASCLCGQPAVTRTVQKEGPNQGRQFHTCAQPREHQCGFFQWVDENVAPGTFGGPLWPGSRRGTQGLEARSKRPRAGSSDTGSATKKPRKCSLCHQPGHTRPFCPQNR
In words: Inhibition of calf thymus Topoisomerase 1-mediated relaxation of supercoiled pBR322 DNA at 100 uM after 30 mins by gel electrophoresis. The gist of the method:
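Supercoiled pBR322 DNA incubated with 1 unit calf thymus topoisomerase I, with or without compound at 100 µM, 30 min at 37 °C. Stopped with 10% SDS, run on 1% agarose gel, stained 15 min with DNA gel stain and imaged under UV. Controls without enzyme included.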

Active and inactive are the calls of the source. No cut-off for these calls is given here. Where only a bound is given, the exact number is not on record here.

For the compound `COc1cc(-c2c3c4cc(OC)c(O)cc4oc(=O)c3n3ccc4cc(O)c(OC)cc4c23)ccc1O` [LAMELLARIN D], the GI50 (commonly the concentration that inhibits growth by half) is 4.47 µM with HT-29, 0.32 µM in the test with MDA-MB-231, 0.08 µM in the test with K562 and 0.09 µM with HepG2. Moreover, the inhibition entry in test [1] is “Active”.

Take `COc1cc(-c2c3c4cc(OC)c(O)cc4oc(=O)c3n3ccc4c(CN5CCOCC5)c(O)c(OC)cc4c23)ccc1O`: the 50% growth inhibitory concentration (GI50) with HT-29 was 13 µM; in the test on MDA-MB-231, 19.9 µM; in the test with K562, 2.84 µM; in the test on HepG2, 4.47 µM. Further, the inhibition entry in test [1] was “Active”.

On to `COc1cc2c(cc1O)oc(=O)c1c2c(-c2cc(CN(C)C)c(O)c(OC)c2)c2c3cc(OC)c(O)cc3ccn21`, for which the GI50 in the test with HT-29 was 6.41 µM; with MDA-MB-231, 3.98 µM; in the test with K562, 1.85 µM; in the test with HepG2, 30.1 µM. The inhibition result in test [1] is “inactive”.

For `CCCN(CCC)Cc1c(O)c(OC)cc2c1oc(=O)c1c2c(-c2ccc(O)c(OC)c2)c2c3cc(OC)c(O)c(CN(C)C)c3ccn21`, the GI50 in the test on HT-29 worked out at 2.83 µM; with MDA-MB-231, 6.15 µM; in the test with K562, 7.16 µM; in the test with HepG2, 15.8 µM. For the same compound, in test [1], the inhibition result was “Active”.

Take `COc1cc(-c2c3n(c4c(=O)oc5cc(O)c(OC)cc5c24)CCc2cc(O)c(OC)cc2-3)ccc1O`: the GI50 in the test on HT-29 is 40.8 µM; in the test with MDA-MB-231, 17.9 µM; with K562, 1.61 µM; in the test on HepG2, 2.14 µM. Also, the inhibition entry in test [1] is “inactive”.

As to `COc1cc(-c2c3c4cc(OC)c(O)c(CN(C)C)c4oc(=O)c3n3ccc4cc(O)c(OC)cc4c23)ccc1O`, the GI50 in the test on HT-29 came to 5.46 µM; in the test on MDA-MB-231, 3.3 µM; with K562, 0.43 µM; with HepG2, 2.63 µM. In addition, in test [1], the inhibition result was “inactive”.

Take `COc1cc(-c2c3c4cc(OC)c(O)c(CN(C)C)c4oc(=O)c3n3ccc4c(CN(C)C)c(O)c(OC)cc4c23)ccc1O`: the GI50 in the test with HT-29 is 5.68 µM; with MDA-MB-231 it was 9.89 µM; in the test with K562, 9.62 µM; in the test on HepG2 it was above 50 µM. Further, in test [1], the inhibition entry is “Active”.

Regarding `COc1cc(-c2c3c4cc(OC)c(O)c(CN5CCOCC5)c4oc(=O)c3n3ccc4cc(O)c(OC)cc4c23)ccc1O`, the GI50 in the test on HT-29 turned out to be 2.64 µM; with MDA-MB-231, 4.87 µM; in the test with K562, 2.25 µM; with HepG2 it was 3.69 µM. Also, in test [1], the inhibition result was “Active”.

Consider `CCCN(CCC)Cc1c(O)c(OC)cc2c1oc(=O)c1c2c(-c2ccc(O)c(OC)c2)c2c3cc(OC)c(O)cc3ccn21`, for which the concentration for 50% growth inhibition (GI50) stood at 2.92 µM with HT-29, 9.75 µM in the test with MDA-MB-231, 2.37 µM in the test with K562 and 6.83 µM in the test on HepG2. The inhibition entry in test [1] was “Active”.

For `COc1cc(-c2c3c4cc(OC)c(O)cc4oc(=O)c3n3ccc4c(CN(C)C)c(O)c(OC)cc4c23)ccc1O`, the 50% growth inhibitory concentration (GI50) in the test with HT-29 is 15 µM; with MDA-MB-231, 13.1 µM; in the test on K562 it was 1.34 µM; in the test on HepG2, 6.37 µM. Also, the inhibition result in test [1] was “Active”.

Consider `CCN(CC)Cc1c(O)c(OC)cc2c1oc(=O)c1c2c(-c2ccc(O)c(OC)c2)c2c3cc(OC)c(O)cc3ccn21`, for which the GI50 in the test on HT-29 is 2.52 µM; in the test with MDA-MB-231, 5.78 µM; in the test on K562 it was 1.04 µM; in the test on HepG2, 5.04 µM. Further, the inhibition entry in test [1] is “Active”.

As to `COc1cc(-c2c3c4cc(OC)c(O)cc4oc(=O)c3n3ccc4c(CN5CCCCC5)c(O)c(OC)cc4c23)ccc1O`, the GI50 came to 18.3 µM with HT-29, 33.1 µM in the test with MDA-MB-231, 9.94 µM with K562 and 21.3 µM in the test with HepG2. The inhibition entry in test [1] was “Active”.

With `COc1cc(-c2c3c4cc(OC)c(O)c(CN5CCCCC5)c4oc(=O)c3n3ccc4cc(O)c(OC)cc4c23)ccc1O`, the GI50 turned out to be 2.5 µM in the test on HT-29, 7.25 µM in the test on MDA-MB-231, 1.95 µM with K562 and 6.99 µM in the test with HepG2. The inhibition entry in test [1] was “Active”.
